The results in this text go back to ChEMBL document CHEMBL3286151, “Biological activities of novel pyrazolyl hydroxamic acid derivatives against human lung cancer cell line A549” (Eur J Med Chem, 2014).

The subject of experiment [1] is A549. As to the kind of experiment: Cytotoxicity against human A549 cells assessed as growth inhibition after 24 to 48 hrs by sulforhodamine B assay. The experiment is classed as functional, cell-based. In short, it runs like this:
(§1)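 A549 cells seeded 24 h in RPMI-1640 with 10% bovine calf serum, then exposed in 1% serum medium to 1, 5 and 10 µM for 24 h and 48 h. 0.1% DMSO served as control and 5-FU as positive control. Viability by SRB staining, absorbance 540 nm, calculated relative to DMSO control. Mean ± SEM, n = 3, Student's t-test.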
On the technique in general: Sulforhodamine B stains cellular protein and so reports cell mass.

In experiment [2] the test system is A549. As to the kind of experiment: Cytotoxicity against human A549 cells assessed as growth inhibition at 1 to 10 uM by sulforhodamine B assay. It counts as functional, cell-based. The following applies: TDE = time-dependent effect. In short, it runs like this: as §1
The test system of experiment [3] is A549. As to the kind of experiment: Induction of apoptosis in human A549 cells assessed as chromatin condensation at 10 uM after 48 hrs by Hoechst 33258 staining-based fluorescence microscopic analysis. The experiment is classed as functional, cell-based. In short, it runs like this:
(§2)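 A549 cells seeded 24 h, then treated at 10 µM for 48 h in 1% serum RPMI-1640 against a 0.1% DMSO control. Fixed in 4% paraformaldehyde for 10 min at room temperature and stained with Hoechst 33258 (2 µg/mL) for 20 min. Nuclear morphology was scored by fluorescence microscopy at 200×.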

Experiment [4] has as its system A549. As to the kind of experiment: Induction of apoptosis in human A549 cells assessed as nuclear fragmentation at 10 uM after 48 hrs by Hoechst 33258 staining-based fluorescence microscopic analysis. The experiment is classed as functional, cell-based. In short, it runs like this: as §2
For experiment [5], the system named is A549. Kind of experiment: Induction of apoptosis in human A549 cells assessed as appearance of apoptotic bodies at 10 uM after 48 hrs by Hoechst 33258 staining-based fluorescence microscopic analysis. The experiment is classed as functional, cell-based. In short, it runs like this: as §2
Experiment [6] has as its system A549. As to the kind of experiment: Induction of necrosis in human A549 cells at 10 uM after 48 hrs by LDH assay. It counts as functional, cell-based. In short, it runs like this: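 Necrosis read-out: A549 cells exposed to 10 µM or 0.1% DMSO control for 48 h. Culture medium was collected and LDH activity measured with a commercial kit. Mean ± SEM, n = 3, Student's t-test.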

Experiment [7] relates to A549. Kind of experiment: Induction of autophagy in human A549 cells assessed as accumulation of acidic vesicles at 10 uM after 48 hrs by acridine orange staining-based fluorescence microscopic analysis. The experiment is classed as functional, cell-based. In short, it runs like this: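 Acidic vesicles in A549 cells after 10 µM exposure for 48 h. Cells stained with acridine orange (100 µg/mL) for 1 min at room temperature, then imaged by fluorescence microscopy at 200×.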

In experiment [8] the test system is A549. Kind of experiment: Cytotoxicity against human A549 cells assessed as growth inhibition at 1 to 10 uM after 48 hrs by sulforhodamine B assay relative to control. The experiment is classed as functional. In short, it runs like this: as §1
The test system of experiment [9] is A549. As to the kind of experiment: Induction of autophagosome formation in human A549 cells assessed as conversion of LC3-1 to LC3-2 at 5 to 10 uM after 24 hrs by Western blotting analysis. It counts as functional, cell-based. In general terms: In western blotting, separated proteins are transferred to a membrane and probed.
The subject of experiment [10] is A549. As to the kind of experiment: Induction of autophagosome formation in human A549 cells assessed as increase in LC3-2 protein level at 5 to 10 uM after 24 hrs by Western blotting analysis. It counts as functional, cell-based.
For experiment [11], the system named is A549. As to the kind of experiment: Induction of autophagosome formation in human A549 cells assessed as LC3-2 to LC3-1 ratio at 5 to 10 uM after 24 hrs by Western blotting analysis. It counts as functional, cell-based.
The test system of experiment [12] is A549. As to the kind of experiment: Induction of autophagic flux in human A549 cells assessed as decrease in p62 protein level at 5 to 10 uM after 24 hrs by Western blotting analysis. The experiment is classed as functional, cell-based.
The subject of experiment [13] is A549. Kind of experiment: Cell cycle arrest in human A549 cells assessed as accumulation at G1 phase at 10 uM after 48 hrs by propidium iodide staining-based flow cytometric analysis (reference value: 54.5%). The experiment is classed as functional. Background: A flow cytometer gives signals particle by particle.
The subject of experiment [14] is A549. As to the kind of experiment: Cell cycle arrest in human A549 cells assessed as accumulation at G2 phase at 10 uM after 48 hrs by propidium iodide staining-based flow cytometric analysis (reference value: 10.32%). It counts as functional.
Experiment [15] has as its system A549. As to the kind of experiment: Cell cycle arrest in human A549 cells assessed as accumulation at S phase at 10 uM after 48 hrs by propidium iodide staining-based flow cytometric analysis (reference value: 35.18%). The experiment is classed as functional.
For experiment [16], the system named is A549. Kind of experiment: Cell cycle arrest in human A549 cells assessed as accumulation at G2/G1 phase at 10 uM after 48 hrs by propidium iodide staining-based flow cytometric analysis (reference value: 1.91%). The experiment is classed as functional.

The IC50 is the point on the concentration scale where inhibition reaches its midpoint.

The source made the active and inactive calls. The calls are words filed in the database; no cut-off is given here. Some results are limits rather than exact numbers.

`O=C(NO)c1cc(-c2ccccc2)nn1Cc1ccccc1`: in the experiment on A549 [1], the IC50 stood at 5.6 µM. For the same compound, the entries for the “growth inhibition (GI)” value with A549 [1] and in the experiment with A549 [2] were “Dose-dependent effect” and “tde”, respectively. The result with A549 [3], with A549 [4], with A549 [5] and with A549 [6] was inactive. Besides, in the experiment with A549 [7], the outcome was Active.
`O=C(NO)c1cc(-c2ccccc2)nn1Cc1ccc([N+](=O)[O-])cc1`: the IC50 in the experiment with A549 [1] turned out to be 6 µM. Further, the “growth inhibition (GI)” value in the experiment with A549 [1] is “Dose-dependent effect”; in the experiment with A549 [2], “tde”. Moreover, the result with A549 [3], in the experiment with A549 [4], in the experiment on A549 [5] and in the experiment with A549 [6] was inactive. Further, the result in the experiment on A549 [7] was Active.
In the case of `O=C(NO)c1cc(-c2ccc(Cl)cc2)nn1Cc1ccccc1`, in the experiment with A549 [1], the IC50 turned out to be 4.44 µM. The “growth inhibition (GI)” value in the experiment on A549 [1] was “Dose-dependent effect”; in the experiment with A549 [2], “tde”. The result in the experiment on A549 [3], with A549 [4], with A549 [5] and in the experiment with A549 [6] was inactive. Besides, the result with A549 [7] was Active.
For `COc1ccc(-c2cc(C(=O)NO)n(Cc3ccccc3)n2)cc1`, the 50% inhibitory concentration (IC50) in the experiment on A549 [1] was determined as 6.77 µM. Also, the “growth inhibition (GI)” value was “Dose-dependent effect” in the experiment on A549 [1] and “tde” in the experiment on A549 [2]. Moreover, the result with A549 [3], in the experiment on A549 [4], in the experiment with A549 [5] and in the experiment with A549 [6] was inactive. Also, the result in the experiment on A549 [7] was Active.
Turning to `CC(C)(C)c1ccc(Cn2nc(-c3ccccc3)cc2C(=O)NO)cc1`, the IC50 in the experiment with A549 [1] was 1.72 µM. Further, the “growth inhibition (GI)” value with A549 [1] was “Dose-dependent effect”; in the experiment on A549 [2] it was “tde”; in the experiment on A549 [8], “<=70%”. The result in the experiment on A549 [3], in the experiment on A549 [4], in the experiment on A549 [5] and in the experiment on A549 [6] was inactive. For the same compound, the result with A549 [7], with A549 [9], in the experiment with A549 [10], with A549 [11] and in the experiment on A549 [12] was Active. Further, the Activity is 72.8% in the experiment on A549 [13], 2.32% in the experiment with A549 [14], 24.87% in the experiment on A549 [15] and 1.8% in the experiment on A549 [16].
Take `O=C(NO)c1cc(-c2ccc(Cl)cc2)nn1Cc1ccc([N+](=O)[O-])cc1`: the IC50 in the experiment with A549 [1] was 7.78 µM. Moreover, the figures for the “growth inhibition (GI)” value in the experiment on A549 [1] and with A549 [2] were “Dose-dependent effect” and “tde”, respectively. Besides, the outcome with A549 [3], with A549 [4], in the experiment with A549 [5] and in the experiment with A549 [6] was inactive. Further, in the experiment on A549 [7], the outcome was Active.
As for `O=c1[nH]cc(F)c(=O)[nH]1` [FLUOROURACIL], the 50% inhibitory concentration (IC50) in the experiment with A549 [1] was determined as 1.65 µM.
Take `COc1ccc(-c2cc(C(=O)NO)n(Cc3ccc(C(C)(C)C)cc3)n2)cc1`: the IC50 in the experiment with A549 [1] was determined as 2.56 µM. In addition, the “growth inhibition (GI)” value with A549 [1] was “Dose-dependent effect”; with A549 [2] it was “tde”; in the experiment on A549 [8] it was “<=70%”. The outcome in the experiment on A549 [3], in the experiment on A549 [4] and in the experiment with A549 [5] was inactive. The result in the experiment with A549 [6] and in the experiment on A549 [7] was Active.
In the case of `COc1ccc(-c2cc(C(=O)NO)n(Cc3ccc([N+](=O)[O-])cc3)n2)cc1`, the IC50 in the experiment with A549 [1] is 7.11 µM. The “growth inhibition (GI)” value in the experiment with A549 [1] is “Dose-dependent effect”; with A549 [2], “tde”. Moreover, the result in the experiment on A549 [3], in the experiment on A549 [4], with A549 [5] and in the experiment on A549 [6] was inactive. Besides, the result in the experiment with A549 [7] was Active.
As for `COc1ccc(-c2cc(C(=O)NO)n(Cc3ccc(Cl)nc3)n2)cc1`, the IC50 with A549 [1] stood at 8.56 µM. The “growth inhibition (GI)” value in the experiment with A549 [1] was “Dose-dependent effect”; in the experiment on A549 [2], “tde”. In addition, the outcome in the experiment with A549 [3], with A549 [4] and in the experiment with A549 [5] was inactive. Moreover, the result in the experiment on A549 [6] and in the experiment with A549 [7] was Active.
In the case of `O=C(NO)c1cc(-c2ccccc2)nn1Cc1ccc(Cl)nc1`, the concentration for half-maximal inhibition (IC50) in the experiment on A549 [1] turned out to be 8.5 µM. Moreover, the results for the “growth inhibition (GI)” value in the experiment on A549 [1] and in the experiment with A549 [2] were “Dose-dependent effect” and “tde”, respectively. Besides, the outcome in the experiment on A549 [3], with A549 [4], with A549 [5] and with A549 [6] was inactive. For the same compound, the result with A549 [7] was Active.
With `O=C(NO)c1cc(-c2ccc(Cl)cc2)nn1Cc1ccc(Cl)nc1`, the IC50 in the experiment on A549 [1] is 4.21 µM. For the same compound, the “growth inhibition (GI)” value with A549 [1] is “Dose-dependent effect”; in the experiment on A549 [2], “tde”; with A549 [8], “<=70%”. The outcome with A549 [3], in the experiment on A549 [4], in the experiment with A549 [5] and with A549 [6] was inactive. Also, the result with A549 [7], in the experiment with A549 [9], in the experiment on A549 [10], in the experiment with A549 [11] and in the experiment on A549 [12] was Active. Also, the Activity in the experiment on A549 [13] is recorded as 71.91%; in the experiment with A549 [14], 0%; in the experiment with A549 [15], 28.09%; in the experiment on A549 [16], 1.84%.
Take `CC(C)(C)c1ccc(Cn2nc(-c3ccc(Cl)cc3)cc2C(=O)NO)cc1`: in the experiment on A549 [1], the IC50 amounted to 1.82 µM. For the same compound, the “growth inhibition (GI)” value with A549 [1] is “Dose-dependent effect”; in the experiment with A549 [2], “tde”; with A549 [8], “<=70%”. Besides, the outcome in the experiment on A549 [3], in the experiment with A549 [4], with A549 [5] and in the experiment on A549 [6] was inactive. Besides, the result with A549 [7], with A549 [9], in the experiment with A549 [10], in the experiment on A549 [11] and in the experiment on A549 [12] was Active. Besides, the Activity in the experiment on A549 [13] amounted to 78.73%; in the experiment on A549 [14], 0%; with A549 [15] it was 21.27%; with A549 [16], 1.96%.
